From PubChem
MBD2 DNA inh = MBD2-methylated oligo binding inhibition | Q9UBB5 | TR-FRET, MBD2 binding to methylated oligonucleotide | inhibition, % at 4.4 µM | 370,000 compounds, 0.31% hits | AID 686964; in the data active = inhibition above about 13%
TDP2 inh = TDP2 (human) inhibition, absorbance primary screen | O95551 | recombinant TDP2, T5PNP hydrolysis, p-nitrophenol absorbance 415 nm | inhibition, % at 12.8 µM | 370,000 compounds, 0.34% hits;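 active = inhibition above the mean of all tested compounds plus 3 SD, set per campaign, cut at about 25% in these data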;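 also: 0% = DMSO with enzyme and 100% = buffer with substrate but no TDP2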
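Assay system: recombinant human TDP2 / Reagent: T5PNP substrate at 5 mM, a TopII-DNA adduct mimic / Measured by: epi absorbance from released p-nitrophenol / Evaluation: % inhibition relative to enzyme-containing and enzyme-free wells / Control set: enzyme-free and DMSO wells / Replicates: each compound tested once, singlicate / Schedule: enzyme reaction with compound for 2 h at 37 °C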
UHRF1 binding = UHRF1 methyl-DNA binding inhibition. AID 687016. UHRF1 binding to methylated oligo, TR-FRET. 370,000 compounds, 0.75% hits. inhibition, % at 4.4 µM. Q96T88; in the data active = inhibition above about 21%;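 also: UHRF1 SRA domain binding a hemimethylated CpG hairpin DNA probe; 0% = median of test compound wells and 100% = reference inhibitor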
Target sequence (Q96T88 whole entry, looked up, the tested form may be a part): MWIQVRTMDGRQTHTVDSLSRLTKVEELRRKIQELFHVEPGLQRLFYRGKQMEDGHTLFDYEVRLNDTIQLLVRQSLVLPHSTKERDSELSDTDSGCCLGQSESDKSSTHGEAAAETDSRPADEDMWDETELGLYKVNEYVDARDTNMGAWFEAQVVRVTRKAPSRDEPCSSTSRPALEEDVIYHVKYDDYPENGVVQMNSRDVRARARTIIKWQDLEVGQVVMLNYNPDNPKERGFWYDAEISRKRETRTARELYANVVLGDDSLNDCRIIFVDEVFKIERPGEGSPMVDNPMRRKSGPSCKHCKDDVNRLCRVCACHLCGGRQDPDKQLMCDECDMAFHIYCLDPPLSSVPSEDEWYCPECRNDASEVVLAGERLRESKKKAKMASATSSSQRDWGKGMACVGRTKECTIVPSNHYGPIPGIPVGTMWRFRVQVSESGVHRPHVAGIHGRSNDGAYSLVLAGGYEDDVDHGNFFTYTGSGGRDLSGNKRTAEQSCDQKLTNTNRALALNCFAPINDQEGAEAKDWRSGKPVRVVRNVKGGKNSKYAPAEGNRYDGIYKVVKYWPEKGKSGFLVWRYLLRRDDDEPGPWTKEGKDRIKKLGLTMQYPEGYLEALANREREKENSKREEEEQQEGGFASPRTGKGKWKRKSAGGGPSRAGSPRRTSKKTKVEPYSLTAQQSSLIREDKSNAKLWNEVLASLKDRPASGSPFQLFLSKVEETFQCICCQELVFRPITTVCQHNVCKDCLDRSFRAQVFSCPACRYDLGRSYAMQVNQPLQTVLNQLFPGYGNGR
LEDGF integ inh = blocks HIV-1 LEDGF/p75-dependent DNA integration; inhibition, % at 3.7 µM; 370,000 compounds, 0.64% hits; TR-FRET IN-LEDGF/p75 DNA integration, Eu/Cy5;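 active = inhibition above the screen-wide mean plus 3 SD, cut at about 13% in these data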;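 also: signal is the Cy5 over europium emission ratio at 671 and 618 nm; 0% = plate median of compound wells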
IN multimer act = HIV-1 integrase multimerization activation, counter-screen; shares compounds with LEDGF integ inh; TR-FRET HIV-1 integrase multimerization, biochemical; activation, % at 7.7 µM; 2,000 compounds, 17% hits; in the data active = activation above about 8.9%
TRFRET interf = optically interferes with TR-FRET readout in LEDGF counter-screen. shares compounds with LEDGF integ inh. TR-FRET optical interference counterscreen, HIV-1 IN multimerization. inhibition, % at 7.7 µM. 2,000 tested, under 10 active. AID 1053135;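 active = inhibition above the mean over all tested compounds plus 3 SD, which no compound reached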;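 also: 0% = integrase with antibodies and DMSO and 100% = antibodies without integrase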
LEDGF integ conf = LEDGF/p75-dependent HIV-1 integration inhibition, confirmation. inhibition, % at 3.7 µM. 2,000 compounds, 36% hits. shares compounds with LEDGF integ inh. TR-FRET LEDGF/p75-dependent HIV-1 integration, biochemical; in the data active = inhibition above about 14%
Active calls of the source: *; . = no result given. In the library only some 1.6% were active in any assay of this set; here they are far more common.

SMILES	MBD2 DNA inh	TDP2 inh	UHRF1 binding	LEDGF integ inh	IN multimer act	TRFRET interf	LEDGF integ conf
Cc1nn(C)c(-c2n[nH]c(=S)n2Cc2ccco2)c1Cl	7	1	8	20*	1	-5	-6
Cc1ccc2c(c1)c(=O)c1c3n2CCN(C(=O)CCl)C3CC1 (stereo not drawn)	-9	21	-4	14*	15*	-54	49*
Cc1cc(OC[C@@H](O)CN2CCC(C(O)(c3ccccc3)c3ccccc3)CC2)ccc1Br	-4	0	0	0	.	.	.
COC(=O)[C@]12C[C@H](CC(=O)NCCC(C)C)C(=O)N(Cc3ccccc3)C1=C[C@H](C1CCCC1)O[C@@H]2C	3	2	1	0	.	.	.
CC(O)CC(=O)OC[C@]12CC[C@H]3[C@@](C)(CC[C@H]4C(C)(C)CCC[C@]34C)[C@@H]1CC(C1=CC(=O)OC1O)O2 (stereo partly drawn)	1	-1	0	23*	0	2	41*
COc1ccc(CN(CCN2CCOCC2)C(=O)c2cc(Cl)ccc2F)cc1OC	5	-5	0	1	.	.	.
Cc1[nH]n(-c2ccccc2)c(=O)c1C(C[N+](=O)[O-])c1ccc(Br)cc1 (stereo not drawn)	-2	22	-5	-1	.	.	.
COC(=O)/C=C1\SC(=NC(=O)c2ccc(C)cc2)NC1=O	-1	4	1	-11	.	.	.
O=C(NCc1n[nH]c(=S)n1-c1ccccc1)c1ccco1	8	7	1	15*	0	2	-8
CCCCNC(=O)C[C@@H]1C(=O)N2CCCC3=C2[C@@]1(C(=O)OCC)CCC3	4	0	0	0	.	.	.
Cc1oc2ccc(O)cc2c1C(=O)c1ccc(Cl)cc1	1	10	-2	-1	.	.	.
COc1ccc(CC(Cc2ccc(OC)c(OC)c2)NC=O)cc1OC	0	-4	-1	16*	-2	11	-4
CCOC(=O)CSC1=C(C#N)C(c2ccc(Cl)cc2)C(C(=O)OC)C(=O)N1 (stereo not drawn)	-6	4	-1	0	.	.	.
COc1ccc(OC)c(C(=O)COC(=O)C(CCSC)NC(=O)COc2ccccc2)c1 (stereo not drawn)	0	-12	-1	-1	.	.	.
CC(C)Oc1ccc(Oc2ccc(C#C[C@H](C)N3C(=O)c4ccccc4C3=O)cc2)cn1	3	-1	13	0	.	.	.
O=C(CCc1ccccc1-c1ccccc1CCNC(=O)c1ccc(F)c(F)c1)NCc1ccccc1	-5	3	-2	1	.	.	.
O=C1C(=NO)CCc2ccccc21	-7	20	-1	29*	3	-11	26*
O=C(CCc1ccccc1)N[C@H]1[C@@H](OC(=O)c2ccco2)CCC[C@]12C(=O)N(Cc1ccccc1)c1ccccc12	0	-4	-1	-4	.	.	.
CCC(C)[C@H](NC(=O)NCc1ccc(OC)c(OC)c1)C(=O)O (stereo partly drawn)	4	9	-3	2	.	.	.
CCCCCCCCCCCCN1CCSCCS1(=O)=O	1	-13	2	22*	0	0	4
COC(=O)C1=C(CCc2ccccc2)NC(=O)NC1c1ccc(Cl)cc1 (stereo not drawn)	-2	1	0	18*	2	-5	-7
COc1ccc2c(CC(=O)N3CCN(S(=O)(=O)c4cccs4)CC3)coc2c1	-6	-2	5	6	.	.	.
CC1CCN(C(=O)COC(=O)c2ccc(Br)o2)CC1	2	8	9	22*	1	-4	-4
CC(=O)Nc1ccc(OCc2cn(CC(=O)c3ccc(O)cc3)nn2)cc1	9	6	17	15*	7	-34	8
CCOc1ccc(C(=O)N/N=C/c2ccc(-c3ccc(S(=O)(=O)Nc4ncccn4)cc3)o2)cc1	-1	12	5	1	.	.	.
SMILES	MBD2 DNA inh	TDP2 inh	UHRF1 binding	LEDGF integ inh	IN multimer act	TRFRET interf	LEDGF integ conf
C=CCCC1CN(Cc2ccco2)S(=O)(=O)c2c(F)cccc2O1 (stereo not drawn)	-7	-14	-1	8	.	.	.
CCOC(=O)c1c(C)oc2c1C(=O)c1ccccc1C2=O	-1	-6	3	1	.	.	.
Clc1ccc2nc(-c3ccccc3)c(Cc3ccccc3)n2c1	-5	7	1	27*	-1	3	-3
CCn1c2ccccc2c2cc(C=NNC(=O)c3ccoc3C)ccc21	0	6	-2	-5	.	.	.
c1cc(-c2ccc(CN3CCOCC3)cc2)n2ccnc2c1	2	7	-1	2	.	.	.
Cc1ccc(N2C(=O)[C@@H]3[C@H](C2=O)C2c4ccccc4C=CN2[C@@H]3C(=O)c2ccco2)cc1 (stereo partly drawn)	2	14	-9	13*	1	-5	25*
Nc1ccc(Nc2ccccc2)c(S(=O)(=O)O)c1	2	-6	20	19*	10*	-53	11
COc1cccc(SCc2noc(C(=O)NCc3ccccc3)c2C(=O)NCc2ccccc2)c1	3	8	3	48*	-1	7	-5
CN(C)/C=C/c1oc2ccc(O)cc2c1[N+](=O)[O-]	-16	7	-22	18*	19*	-96	7
CC(C)(C)c1nnc(N/N=C/c2cc(Br)ccc2O)n(N)c1=O	-8	2	-9	-7	.	.	.
CN1C2CCC1/C(=C\c1ccc(F)cc1)C(=O)/C2=C/c1ccc(F)cc1	-5	6	-2	2	.	.	.
COc1cccc(NC(=O)C2CC(=O)N=C(N)S2)c1 (stereo not drawn)	-6	5	-2	17*	0	-2	1
COCOc1cccc(CN2CCC(C)(Oc3ccc(C(C)=O)cc3)C2)c1 (stereo not drawn)	2	-3	1	-1	.	.	.
O=C(Nc1ccccc1N1CCCCC1)c1ccc(F)cc1	-8	0	-5	1	.	.	.
O=C1c2cccc(Sc3ccccc3)c2C(=O)c2c(Sc3ccccc3)cccc21	10	12	24*	14*	3	-11	-7
COc1ccc(CNC(=O)C2CCCN(c3nccc(C)n3)C2)cc1 (stereo not drawn)	-5	15	3	23*	0	-1	1
COCCn1nnnc1C(c1ccccc1OC)N1CCc2ccccc2C1 (stereo not drawn)	-3	7	-1	33*	1	-6	-4
CN1C(=O)C(c2cn(C)c3ccccc23)(c2cn(C)c3ccccc23)c2ccccc21	0	2	0	-2	.	.	.
CCOC(=O)CN1C(=O)S/C(=C\c2ccc(-c3ccc(C(=O)O)c(Cl)c3)o2)C1=O	4	2	14	3	.	.	.
Cc1ccc(C)c(N=Cc2cc3c(cc2[N+](=O)[O-])OCO3)c1	9	10	38*	40*	0	-2	4
